According to ChEMBL document CHEMBL1124951, “N-phenyl-2-pyridinecarbothioamides as gastric mucosal protectants” (J Med Chem, 1990):
Active and inactive are the calls of the source. No cut-off for these calls is given here.

Key:
[1] = tested on: Rattus norvegicus; assay: Compound was evaluated for activity in stress-induced ulcer rat (po); type: functional
How it was run: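 Rats dosed po with drug or vehicle 30 min before immobilization in restrainers at 4-5 °C for 3 h, then euthanized. Gastric ulcers graded by size and number, with percent inhibition taken against the control mean.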

[2] = species: Rattus norvegicus; assay: Effective dose against ethanol-induced gastric lesions in male albino rat when given perorally was determined; 0.2-4.7; type: functional; details: Stomach, po
How it was run: (§1)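 Charles River male albino rats (190-219 g), food withheld 18-24 h with water available. Drug or vehicle given orally 1 h before ethanol (1 mL per rat po). Rats killed by CO2 asphyxiation 1 h after ethanol. Lesions scored single blind by size (mm2) and number per size category. Percent inhibition taken against the vehicle group mean; ED50 with 95% confidence limits obtained by regression of dose-response data.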

[3] = tested on: Rattus norvegicus; assay: Compound was evaluated for antisecretory action in the pylorus-ligated rat model (PLR) at 100 mg/kg (po); No significant activity at 100 mg/kg; type: functional, organism-based
How it was run: (§2)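 Drug or vehicle given orally. After 1 h, rats anesthetized with methohexital (30 mg/kg ip) and the pylorus ligated through a midline incision. Killed by CO2 4 h after surgery. Gastric volume measured and acid titrated to pH 7.0 with 0.1 N NaOH. Total acid output (microequivalents per 4 h) = volume × acid concentration.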

[4] = Compound was evaluated for lethal activity through acute lethality model when given perorally; type: ADME, organism-based; details: rat, in vivo, po
[5] = species: Rattus norvegicus; assay: Effective dose against ethanol-induced gastric lesions in male albino rat when given perorally was determined; 3.0-10; type: functional; details: Stomach, po; how it was run: as §1
[6] = tested on: Rattus norvegicus; assay: Percent inhibition against ethanol-induced gastric lesions in male albino rat was determined at a dose of 10 mg/Kg; type: functional; details: Stomach; how it was run: as §1
[7] = tested on: Rattus norvegicus; assay: Percent inhibition against ethanol-induced gastric lesions in male albino rat was determined at a dose of 50 mg/Kg (po); type: functional; details: Stomach; how it was run: as §1
[8] = tested on: Rattus norvegicus; assay: Percent inhibition against ethanol-induced gastric lesions in male albino rat was determined at a dose of 25 mg/Kg; type: functional; details: Stomach; how it was run: as §1
[9] = tested on: Rattus norvegicus; assay: Percent inhibition against ethanol-induced gastric lesions in male albino rat was determined at a dose of 5 mg/Kg; type: functional; details: Stomach; how it was run: as §1
[10] = species: Rattus norvegicus; assay: Effective dose against ethanol-induced gastric lesions in male albino rat when given perorally was determined; 0.5-1.5; type: functional; details: Stomach, po; how it was run: as §1
[11] = tested on: Rattus norvegicus; assay: Percent inhibition against ethanol-induced gastric lesions in male albino rat was determined at a dose of 5 mg/Kg (po); type: functional; details: Stomach; how it was run: as §1
[12] = tested on: Rattus norvegicus; assay: Compound was evaluated for activity against ethanol-induced gastric lesions mg/kg;NS=No significant activity at 25 mg/kg; type: functional, organism-based; set-up: dose 25 mg/kg; details: Stomach; how it was run: as §1
[13] = species: Rattus norvegicus; assay: Compound was evaluated for activity in stress-induced ulcers; type: functional
How it was run: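 Rats dosed po with drug or vehicle 30 min before immobilization in restrainers at 4-5 °C for 3 h, then euthanized. Gastric ulcers graded by size and number, with percent inhibition taken against the control mean. ED50 with 95% confidence limits obtained by regression of dose-response data.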

[14] = species: Rattus norvegicus; assay: Compound was evaluated for antisecretory action in the pylorus-ligated rat model (PLR); type: functional; how it was run: as §2
[15] = species: Rattus norvegicus; assay: Compound was evaluated for activity in acute lethality model; type: ADME, organism-based; details: in vivo
[16] = tested on: Rattus norvegicus; assay: Percent inhibition against ethanol-induced gastric lesions in male albino rat was determined at a dose of 100 mg/Kg (po); type: functional; details: Stomach; how it was run: as §1
[17] = species: Rattus norvegicus; assay: Compound was evaluated for activity against ethanol-induced gastric lesions; type: functional; details: Stomach; how it was run: as §1
[18] = tested on: Rattus norvegicus; assay: Compound was evaluated for antisecretory action in the pylorus-ligated rat model (PLR) at 100 mg/kg;NS=No significant activity at 100 mg/kg; type: functional, organism-based; how it was run: as §2
[19] = species: Rattus norvegicus; assay: Compound was evaluated for activity in acute lethality model; NL=Not lethal; type: ADME, organism-based; details: in vivo
[20] = species: Rattus norvegicus; assay: Effective dose against ethanol-induced gastric lesions in male albino rat when given perorally was determined; 2.4-11; type: functional; details: Stomach, po; how it was run: as §1
[21] = species: Rattus norvegicus; assay: Effective dose against ethanol-induced gastric lesions in male albino rat when given perorally was determined; 1.2-5.9; type: functional; details: Stomach, po; how it was run: as §1

S=C(Nc1ccccc1)c1ccccn1
ED50 [1]: 10 mg/kg
ED50 [2]: 1.1 mg/kg
ED50 [3]: inactive
LD50 [4]: > 1000 mg/kg

Cc1ccc(NC(=S)c2ccccn2)cc1F
ED50 [5]: 5.4 mg/kg

O=C(Nc1cccc(F)c1)c1ccccn1
inhibition in vivo at 10 mg/kg [6]: 24%

S=C(c1ccccn1)N1CCN(c2ccccc2)CC1
inhibition in vivo at 50 mg/kg [7]: -6%

Fc1cc(F)cc(NC(=S)c2cccnc2)c1
inhibition in vivo at 25 mg/kg [8]: 55%

Fc1cc(F)cc(NC(=S)c2ccncc2)c1
inhibition in vivo at 25 mg/kg [8]: 85%

S=C(NCc1ccc2c(c1)OCO2)c1ccccn1
inhibition in vivo at 50 mg/kg [7]: 11%

N#CN/C(=N\c1ccccc1)c1ccccn1
inhibition in vivo at 5 mg/kg [9]: 37%

C[S+]([O-])c1ccc(NC(=S)c2ccccn2)cc1 (centres undefined)
inhibition in vivo at 5 mg/kg [9]: 54%

Fc1ccc(NC(=S)c2ccccn2)cc1Cn1ccnc1
ED50 [10]: 0.9 mg/kg

S=C(c1ccccn1)N1CCOCC1
inhibition in vivo at 50 mg/kg [7]: 44%

CSc1ccc(NC(=S)c2ccccn2)cc1
inhibition in vivo at 5 mg/kg [11]: 31%

Cc1ccc(NC(=S)c2ccccn2)cc1Cl
inhibition in vivo at 25 mg/kg [8]: 22%

N#Cc1cc(NC(=S)c2ccccn2)ccc1F
inhibition in vivo at 10 mg/kg [6]: 29%

O=C(O)c1cc(NC(=S)c2ccccn2)ccc1F
inhibition in vivo at 10 mg/kg [6]: 42%

FC(F)(F)Oc1ccc(NC(=S)c2ccccn2)cc1
inhibition in vivo at 5 mg/kg [9]: 35%

S=C(Nc1cc(Cl)cc(Cl)c1)c1ccccn1
inhibition in vivo at 25 mg/kg [8]: 89%

COc1ccc(NC(=S)c2ccccn2)cc1Cl
inhibition in vivo at 25 mg/kg [8]: 44%

CN(C(=S)c1ccccn1)c1cc(F)cc(F)c1
inhibition in vivo at 25 mg/kg [8]: 40%

CNC(=C[N+](=O)[O-])NCCSCc1ccc(CN(C)C)o1 [RANITIDINE]
ED50 [12]: inactive
ED50 [13]: 3.6 mg/kg
ED50 [14]: 2.4 mg/kg
LD50 [15]: Not Active

Fc1ccccc1/N=C(\S)c1ccccn1
inhibition in vivo at 100 mg/kg [16]: 69%

CCOC(=O)c1cc(NC(=S)c2ccccn2)ccc1F
inhibition in vivo at 10 mg/kg [6]: 10%

COc1ccc(NC(=S)c2ccccn2)cc1OC
inhibition in vivo at 5 mg/kg [11]: 0%

S=C(Nc1ccc(OCc2ccccc2)cc1)c1ccccn1
inhibition in vivo at 5 mg/kg [11]: 47%

O=S(=O)(OC[C@H]1O[C@@H](O[C@]2(COS(=O)(=O)[O][Al]([OH])[OH])O[C@H](OS(=O)(=O)[O][Al]([OH])[OH])[C@@H](OS(=O)(=O)[O][Al]([OH])[OH])[C@@H]2OS(=O)(=O)[O][Al]([OH])[OH])[C@H](OS(=O)(=O)[O][Al]([OH])[OH])[C@@H](OS(=O)(=O)[O][Al]([OH])[OH])[C@@H]1OS(=O)(=O)[O][Al]([OH])[OH])[O][Al]([OH])[OH].[OH][Al]([OH])[OH].[OH][Al]([OH])[OH].[OH][Al]([OH])[OH].[OH][Al]([OH])[OH].[OH][Al]([OH])[OH].[OH][Al]([OH])[OH].[OH][Al]([OH])[OH].[OH][Al]([OH])[OH]
ED50 [17]: 60 mg/kg
ED50 [18]: inactive
LD50 [19]: Not lethal

Fc1ccc(NC(=S)c2ccccn2)cc1Cl
inhibition in vivo at 25 mg/kg [8]: 56%

FC(F)(F)COc1cccc(NC(=S)c2ccccn2)c1
inhibition in vivo at 10 mg/kg [6]: 7%

CN(C(=S)c1ccccn1)c1cccc(F)c1
inhibition in vivo at 10 mg/kg [6]: 31%

S=C(Nc1cccc(CN2CCOCC2)c1)c1ccccn1
inhibition in vivo at 10 mg/kg [6]: 64%

S=C(Nc1ccccn1)c1cnccn1
ED50 [20]: 5.2 mg/kg

S=C(Nc1cccc(CN2CCSCC2)c1)c1ccccn1
inhibition in vivo at 10 mg/kg [6]: 32%

O=C(Nc1cc(F)cc(F)c1)c1ccccn1
inhibition in vivo at 25 mg/kg [8]: 11%

CN1CCN(Cc2cccc(NC(=S)c3ccccn3)c2)CC1
inhibition in vivo at 10 mg/kg [6]: 10%

CCN(C(=S)c1ccccn1)c1cc(F)cc(F)c1
inhibition in vivo at 10 mg/kg [6]: 13%

S=C(c1ccccn1)N1CCCc2ccccc21
inhibition in vivo at 10 mg/kg [6]: 17%

S=C(Nc1ccccn1)c1ccccn1
ED50 [21]: 2.6 mg/kg
